We go through one compound from ChEMBL document CHEMBL2346640, “Bromo-deaza-SAH: a potent and selective DOT1L inhibitor” (Bioorg Med Chem, 2013).

The target in experiment [1] is T1, N-lysine methyltransferase KMT5A (Homo sapiens) (UniProt Q9NQR1).
T1 sequence (whole entry): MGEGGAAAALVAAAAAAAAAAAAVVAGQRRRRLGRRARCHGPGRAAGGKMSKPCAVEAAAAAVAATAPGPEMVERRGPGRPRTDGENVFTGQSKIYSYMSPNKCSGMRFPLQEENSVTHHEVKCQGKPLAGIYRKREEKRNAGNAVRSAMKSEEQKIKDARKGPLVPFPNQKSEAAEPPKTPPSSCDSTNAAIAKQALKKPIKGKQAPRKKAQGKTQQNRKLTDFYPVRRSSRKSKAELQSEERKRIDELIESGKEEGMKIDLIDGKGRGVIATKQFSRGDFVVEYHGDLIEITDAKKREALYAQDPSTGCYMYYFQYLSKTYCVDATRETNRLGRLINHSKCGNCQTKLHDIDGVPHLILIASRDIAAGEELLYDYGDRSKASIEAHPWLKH
The experiment can be described thus: Inhibition of SETD8 (unknown origin) using [3H]SAM assessed as inhibition of biotinylated-H4 (1 to 24 amino acid residues) methylation at 0.1 to 100 uM after 1 hr by scintillation proximity assay. In general terms: In a scintillation proximity assay essentially only radioactivity close to the scintillant gives light.

Experiment [2] addresses T2, Histone-lysine N-methyltransferase EHMT1 (Homo sapiens) (UniProt Q9H9B1).
T2 sequence (whole entry): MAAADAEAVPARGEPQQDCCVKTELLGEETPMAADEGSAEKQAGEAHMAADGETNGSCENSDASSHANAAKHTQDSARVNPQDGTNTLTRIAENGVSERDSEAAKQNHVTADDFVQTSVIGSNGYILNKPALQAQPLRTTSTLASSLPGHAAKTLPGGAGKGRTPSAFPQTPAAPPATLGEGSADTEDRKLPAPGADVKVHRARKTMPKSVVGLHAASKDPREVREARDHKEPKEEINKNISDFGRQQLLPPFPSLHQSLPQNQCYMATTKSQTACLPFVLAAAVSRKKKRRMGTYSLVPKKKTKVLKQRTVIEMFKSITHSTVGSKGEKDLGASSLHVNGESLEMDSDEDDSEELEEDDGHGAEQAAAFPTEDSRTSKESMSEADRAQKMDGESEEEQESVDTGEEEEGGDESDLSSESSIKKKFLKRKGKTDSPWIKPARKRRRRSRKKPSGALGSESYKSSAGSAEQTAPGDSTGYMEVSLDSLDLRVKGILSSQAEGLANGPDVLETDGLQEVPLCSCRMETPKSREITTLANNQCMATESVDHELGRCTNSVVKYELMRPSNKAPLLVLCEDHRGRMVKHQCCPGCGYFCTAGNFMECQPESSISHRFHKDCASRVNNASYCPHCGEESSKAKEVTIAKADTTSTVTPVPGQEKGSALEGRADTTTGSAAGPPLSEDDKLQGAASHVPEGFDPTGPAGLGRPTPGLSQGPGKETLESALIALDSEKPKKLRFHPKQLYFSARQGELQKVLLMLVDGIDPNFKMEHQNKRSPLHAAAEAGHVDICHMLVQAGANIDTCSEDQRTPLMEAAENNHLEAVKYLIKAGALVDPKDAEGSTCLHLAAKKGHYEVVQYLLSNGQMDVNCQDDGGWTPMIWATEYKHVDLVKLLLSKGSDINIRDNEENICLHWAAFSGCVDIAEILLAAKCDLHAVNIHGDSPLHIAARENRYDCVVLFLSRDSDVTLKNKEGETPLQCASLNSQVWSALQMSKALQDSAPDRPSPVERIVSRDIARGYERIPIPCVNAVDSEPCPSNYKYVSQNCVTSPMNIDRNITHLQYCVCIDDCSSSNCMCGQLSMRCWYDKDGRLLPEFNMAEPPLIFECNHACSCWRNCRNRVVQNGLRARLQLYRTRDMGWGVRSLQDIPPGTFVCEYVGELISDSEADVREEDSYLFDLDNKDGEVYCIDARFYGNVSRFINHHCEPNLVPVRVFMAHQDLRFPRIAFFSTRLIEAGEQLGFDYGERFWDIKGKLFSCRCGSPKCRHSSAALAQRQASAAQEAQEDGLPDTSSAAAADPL
The experiment can be described thus: Inhibition of EHMT1 (unknown origin) using [3H]SAM assessed as inhibition of biotinylated-H3 (1 to 25 amino acid residues) methylation at 0.1 to 100 uM after 1 hr by scintillation proximity assay. The method in brief:
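Triplicates, 1 h at room temperature. Compound range 100 nM–100 µM. Guanidine stop, then Flashplate counting against no-compound and no-enzyme controls. Ki derived as IC50/2.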

In experiment [3] the target is Histone-lysine N-methyltransferase 2A (Homo sapiens) (UniProt Q03164). The experiment can be described thus: Inhibition of MLL1 (unknown origin) using [3H]SAM assessed as inhibition of biotinylated-H3 (1 to 25 amino acid residues) methylation at 0.1 to 100 uM after 1 hr by scintillation proximity assay.
Experiment [4] addresses Histone-lysine N-methyltransferase SUV39H2 (Homo sapiens) (UniProt Q9H5I1). The experiment can be described thus: Inhibition of SUV39H2 (unknown origin) using [3H]SAM assessed as inhibition of biotinylated-H3 (1 to 25 amino acid residues) methylation at 0.1 to 100 uM after 1 hr by scintillation proximity assay. In short, it runs like this: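 Triplicate 1 h room-temperature reactions with compound at 100 nM–100 µM. Read on Flashplate after guanidine quench. Ki = IC50/2.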

For the next experiment, the species on record is Homo sapiens. Nature of the experiment: Inhibition of PRC2 complex (unknown origin) using [3H]SAM assessed as inhibition of biotinylated-H3 (21 to 44 amino acid residues) methylation at 0.1 to 100 uM after 1 hr by scintillation proximity assay.
Experiment [5] addresses Protein arginine N-methyltransferase 3 (Homo sapiens, UniProt O60678). Nature of the experiment: Inhibition of PRMT3 (unknown origin) using [3H]SAM assessed as inhibition of biotinylated-H4 (1 to 24 amino acid residues) methylation after 1 hr by scintillation proximity assay.
The target in experiment [6] is Protein arginine N-methyltransferase 5 (Homo sapiens, UniProt O14744). The experiment can be described thus: Inhibition of PRMT5 (unknown origin) using [3H]SAM after 1 hr by scintillation proximity assay. The method in brief: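 Triplicates, 1 h at room temperature, compound at 100 nM–100 µM. Guanidine quench, then Flashplate counting. Ki calculated as IC50/2.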
Sequence of Protein arginine N-methyltransferase 5 (O14744 whole entry): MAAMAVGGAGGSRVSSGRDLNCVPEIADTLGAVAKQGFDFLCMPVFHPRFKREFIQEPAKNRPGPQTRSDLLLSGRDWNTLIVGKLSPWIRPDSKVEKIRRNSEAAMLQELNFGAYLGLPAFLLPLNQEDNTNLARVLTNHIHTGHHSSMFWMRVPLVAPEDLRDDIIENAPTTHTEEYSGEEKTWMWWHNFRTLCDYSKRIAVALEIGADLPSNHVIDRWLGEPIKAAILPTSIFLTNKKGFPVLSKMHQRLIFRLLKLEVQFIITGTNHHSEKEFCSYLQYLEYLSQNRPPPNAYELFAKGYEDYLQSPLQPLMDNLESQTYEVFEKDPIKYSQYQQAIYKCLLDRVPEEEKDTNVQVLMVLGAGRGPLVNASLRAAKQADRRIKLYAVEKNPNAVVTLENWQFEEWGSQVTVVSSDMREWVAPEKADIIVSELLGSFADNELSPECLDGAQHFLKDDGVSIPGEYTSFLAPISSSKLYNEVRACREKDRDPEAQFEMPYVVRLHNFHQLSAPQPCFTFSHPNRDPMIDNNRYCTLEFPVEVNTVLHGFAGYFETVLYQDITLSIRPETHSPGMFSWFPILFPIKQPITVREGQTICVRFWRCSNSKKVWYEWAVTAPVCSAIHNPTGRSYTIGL

Experiment [7] has as its target T3, Histone-lysine N-methyltransferase EHMT2 (Homo sapiens) (UniProt Q96KQ7).
T3 sequence (whole entry): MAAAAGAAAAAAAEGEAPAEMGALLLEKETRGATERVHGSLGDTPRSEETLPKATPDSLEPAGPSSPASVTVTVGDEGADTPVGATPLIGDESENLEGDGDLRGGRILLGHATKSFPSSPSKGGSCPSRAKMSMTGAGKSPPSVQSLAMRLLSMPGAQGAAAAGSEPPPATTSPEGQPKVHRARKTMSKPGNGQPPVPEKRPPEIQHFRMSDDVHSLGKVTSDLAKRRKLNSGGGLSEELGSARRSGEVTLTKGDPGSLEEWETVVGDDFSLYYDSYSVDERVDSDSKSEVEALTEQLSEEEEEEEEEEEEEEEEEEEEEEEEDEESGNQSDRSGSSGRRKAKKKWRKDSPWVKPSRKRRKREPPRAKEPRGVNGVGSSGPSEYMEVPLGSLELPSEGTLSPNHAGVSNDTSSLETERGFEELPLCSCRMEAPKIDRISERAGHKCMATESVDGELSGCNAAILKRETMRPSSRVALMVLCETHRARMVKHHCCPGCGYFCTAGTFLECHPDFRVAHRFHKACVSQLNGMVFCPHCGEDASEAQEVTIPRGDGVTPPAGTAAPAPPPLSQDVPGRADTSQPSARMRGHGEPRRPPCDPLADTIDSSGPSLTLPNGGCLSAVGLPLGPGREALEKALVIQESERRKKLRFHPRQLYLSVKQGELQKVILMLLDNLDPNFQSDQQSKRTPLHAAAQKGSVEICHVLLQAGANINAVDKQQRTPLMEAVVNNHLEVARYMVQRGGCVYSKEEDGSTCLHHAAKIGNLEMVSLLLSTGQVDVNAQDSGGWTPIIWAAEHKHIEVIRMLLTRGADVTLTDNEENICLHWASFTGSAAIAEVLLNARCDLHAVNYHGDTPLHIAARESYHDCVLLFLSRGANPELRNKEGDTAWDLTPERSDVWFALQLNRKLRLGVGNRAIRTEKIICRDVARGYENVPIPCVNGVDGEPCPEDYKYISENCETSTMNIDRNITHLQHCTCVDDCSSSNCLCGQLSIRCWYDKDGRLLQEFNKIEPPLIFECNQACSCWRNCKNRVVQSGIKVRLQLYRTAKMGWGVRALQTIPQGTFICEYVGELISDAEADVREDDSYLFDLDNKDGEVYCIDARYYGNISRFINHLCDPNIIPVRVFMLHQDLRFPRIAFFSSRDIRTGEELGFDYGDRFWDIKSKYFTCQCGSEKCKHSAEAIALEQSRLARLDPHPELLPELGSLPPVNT
The experiment can be described thus: Inhibition of G9a (unknown origin) using [3H]SAM assessed as inhibition of biotinylated-H3 (1 to 25 amino acid residues) methylation after 1 hr by scintillation proximity assay. The method in brief:
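Triplicates, 1 h at room temperature. Guanidine HCl stop, then Flashplate CPM. Compound at 100 nM–100 µM. Activity normalised to no-compound (100%) and no-enzyme (0%) controls. Ki = IC50/2.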

Experiment [8] addresses T4, Nicotinamide N-methyltransferase (Homo sapiens, UniProt P40261).
T4 sequence (P40261 whole entry): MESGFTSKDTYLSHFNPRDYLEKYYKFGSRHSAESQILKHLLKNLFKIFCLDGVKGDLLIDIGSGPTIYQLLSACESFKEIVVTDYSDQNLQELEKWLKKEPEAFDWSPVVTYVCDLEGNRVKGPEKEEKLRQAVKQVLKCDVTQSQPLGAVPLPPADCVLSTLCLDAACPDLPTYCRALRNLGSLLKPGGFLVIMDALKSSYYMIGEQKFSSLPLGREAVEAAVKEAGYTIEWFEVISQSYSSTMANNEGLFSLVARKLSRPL
Nature of the experiment: Inhibition of recombinant full length human NNMT measured for 30 mins by SAHH-coupled fluorescence assay. The method in brief:
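Compound at 0.1–100 µM. Fluorescence (ex 360, em 528 nm) followed for 30 min; rates taken from initial linear slopes and expressed as % activity. IC50 from a four-parameter logistic fit; SD from three independent experiments.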

In experiment [9] the target is T5, Histone-lysine N-methyltransferase SETD7 (Homo sapiens) (UniProt Q8WTS6).
T5 sequence (whole entry): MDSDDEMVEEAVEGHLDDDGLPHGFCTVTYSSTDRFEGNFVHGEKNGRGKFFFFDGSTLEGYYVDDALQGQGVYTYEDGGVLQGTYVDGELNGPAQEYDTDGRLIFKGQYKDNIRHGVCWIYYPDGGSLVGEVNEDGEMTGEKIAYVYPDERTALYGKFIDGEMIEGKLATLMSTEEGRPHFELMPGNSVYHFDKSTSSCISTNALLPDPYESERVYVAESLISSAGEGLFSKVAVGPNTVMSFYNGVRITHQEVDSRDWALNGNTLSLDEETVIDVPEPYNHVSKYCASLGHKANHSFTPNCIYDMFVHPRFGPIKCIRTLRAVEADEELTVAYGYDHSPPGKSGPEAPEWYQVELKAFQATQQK
Nature of the experiment: Inhibition of SETD7 (unknown origin) using [3H]SAM assessed as inhibition of biotinylated-H3 (1 to 25 amino acid residues) methylation at 0.1 to 100 uM after 1 hr by scintillation proximity assay. In short, it runs like this: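 Triplicates, 1 h at room temperature, compound at 100 nM–100 µM. Guanidine HCl stop, then Flashplate CPM normalised to controls. Ki = IC50/2.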

Experiment [10] has as its target DNA (cytosine-5)-methyltransferase 1 (Homo sapiens, UniProt P26358). The experiment can be described thus: Inhibition of DNMT1 (unknown origin) using [3H]-SAM assessed as inhibition of dsDNA methylation after 1 hr by scintillation proximity assay. In short, it runs like this: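 Incubated 1 h at 37 °C, quenched with guanidine HCl, then counted on a Flashplate. IC50 was taken at the SAM Km and converted to Ki as IC50/2.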

Active and inactive are the calls of the source. No cut-off for these calls is given here.

Sequence of Protein arginine N-methyltransferase 3 (O60678 whole entry, the tested form may be a part): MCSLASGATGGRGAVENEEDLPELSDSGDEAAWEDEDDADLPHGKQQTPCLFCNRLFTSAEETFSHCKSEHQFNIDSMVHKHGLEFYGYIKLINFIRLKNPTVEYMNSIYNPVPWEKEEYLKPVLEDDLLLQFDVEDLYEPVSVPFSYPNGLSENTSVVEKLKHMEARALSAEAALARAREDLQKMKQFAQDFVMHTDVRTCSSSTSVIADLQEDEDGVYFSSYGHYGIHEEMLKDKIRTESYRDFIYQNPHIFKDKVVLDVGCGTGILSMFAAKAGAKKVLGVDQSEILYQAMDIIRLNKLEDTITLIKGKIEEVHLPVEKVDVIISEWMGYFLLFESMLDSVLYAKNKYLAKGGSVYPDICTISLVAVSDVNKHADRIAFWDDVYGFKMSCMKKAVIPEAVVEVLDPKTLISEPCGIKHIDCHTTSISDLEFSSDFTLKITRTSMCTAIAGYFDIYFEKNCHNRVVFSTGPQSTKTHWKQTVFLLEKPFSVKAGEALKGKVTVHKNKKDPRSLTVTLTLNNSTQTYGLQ
Sequence of DNA (cytosine-5)-methyltransferase 1 (P26358 whole entry): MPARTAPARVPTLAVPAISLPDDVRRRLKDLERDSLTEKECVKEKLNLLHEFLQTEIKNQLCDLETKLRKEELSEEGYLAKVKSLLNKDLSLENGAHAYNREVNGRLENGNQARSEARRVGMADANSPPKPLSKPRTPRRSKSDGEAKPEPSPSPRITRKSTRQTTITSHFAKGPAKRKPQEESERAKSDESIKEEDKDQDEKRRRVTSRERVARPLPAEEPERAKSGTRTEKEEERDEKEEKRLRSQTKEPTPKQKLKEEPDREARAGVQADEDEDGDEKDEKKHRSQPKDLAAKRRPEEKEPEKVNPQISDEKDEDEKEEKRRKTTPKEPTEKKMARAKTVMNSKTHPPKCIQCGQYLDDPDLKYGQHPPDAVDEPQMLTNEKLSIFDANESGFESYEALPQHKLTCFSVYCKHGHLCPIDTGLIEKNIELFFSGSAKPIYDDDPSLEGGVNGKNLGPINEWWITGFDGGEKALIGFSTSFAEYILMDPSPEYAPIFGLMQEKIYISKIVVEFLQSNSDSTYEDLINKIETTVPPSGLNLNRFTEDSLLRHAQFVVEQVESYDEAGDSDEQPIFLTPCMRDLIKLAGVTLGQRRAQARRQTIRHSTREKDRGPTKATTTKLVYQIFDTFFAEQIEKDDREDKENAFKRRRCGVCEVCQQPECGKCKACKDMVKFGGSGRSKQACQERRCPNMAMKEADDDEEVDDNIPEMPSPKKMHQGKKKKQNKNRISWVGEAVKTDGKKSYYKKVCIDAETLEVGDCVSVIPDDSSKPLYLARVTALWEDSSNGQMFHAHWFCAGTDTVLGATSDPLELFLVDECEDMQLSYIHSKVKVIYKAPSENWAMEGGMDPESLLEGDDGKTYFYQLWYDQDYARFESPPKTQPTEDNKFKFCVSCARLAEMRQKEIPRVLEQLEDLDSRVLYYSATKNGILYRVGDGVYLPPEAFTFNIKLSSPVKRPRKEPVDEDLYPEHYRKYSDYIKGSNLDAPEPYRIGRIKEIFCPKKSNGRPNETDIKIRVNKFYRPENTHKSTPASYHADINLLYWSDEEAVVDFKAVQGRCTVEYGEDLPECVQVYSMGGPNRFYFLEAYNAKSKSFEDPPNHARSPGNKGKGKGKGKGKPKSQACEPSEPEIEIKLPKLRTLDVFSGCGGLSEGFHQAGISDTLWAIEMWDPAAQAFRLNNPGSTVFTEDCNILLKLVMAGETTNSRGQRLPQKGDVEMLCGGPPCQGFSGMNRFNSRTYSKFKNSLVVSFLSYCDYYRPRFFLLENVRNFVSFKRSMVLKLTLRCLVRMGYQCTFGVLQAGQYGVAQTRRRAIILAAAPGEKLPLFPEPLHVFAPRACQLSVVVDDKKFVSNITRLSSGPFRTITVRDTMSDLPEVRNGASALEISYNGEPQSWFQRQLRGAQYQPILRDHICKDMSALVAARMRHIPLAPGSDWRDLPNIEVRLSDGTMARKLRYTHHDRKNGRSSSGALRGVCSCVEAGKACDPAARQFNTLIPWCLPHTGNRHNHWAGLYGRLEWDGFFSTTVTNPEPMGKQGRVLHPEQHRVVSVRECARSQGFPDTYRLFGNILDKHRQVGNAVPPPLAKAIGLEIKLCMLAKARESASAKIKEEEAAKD
Sequence of Histone-lysine N-methyltransferase SUV39H2 (Homo sapiens) (Q9H5I1 whole entry, the tested form may be a part): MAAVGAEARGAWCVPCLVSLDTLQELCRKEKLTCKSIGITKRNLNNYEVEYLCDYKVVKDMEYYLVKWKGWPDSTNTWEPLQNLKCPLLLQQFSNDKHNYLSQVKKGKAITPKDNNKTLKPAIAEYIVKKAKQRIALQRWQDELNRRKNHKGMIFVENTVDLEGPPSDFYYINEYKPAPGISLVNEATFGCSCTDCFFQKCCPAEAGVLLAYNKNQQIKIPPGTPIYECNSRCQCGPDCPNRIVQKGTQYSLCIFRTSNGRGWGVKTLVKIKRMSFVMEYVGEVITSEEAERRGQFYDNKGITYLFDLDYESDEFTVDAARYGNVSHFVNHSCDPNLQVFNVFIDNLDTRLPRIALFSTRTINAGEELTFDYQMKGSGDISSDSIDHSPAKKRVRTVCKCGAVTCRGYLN

For the compound `Nc1ncnc2c1c(Br)cn2[C@@H]1O[C@H](CSCC[C@H](N)C(=O)O)[C@@H](O)[C@H]1O`, the inhibition entry (in experiment [1]; in [2]; in [3]; in [4]; in the experiment listed under Homo sapiens; in [7]) was “inactive” each time. Further, the inhibition result in [9] is “inactive”. For the same compound, the half-maximal inhibitory concentration (IC50) (as a rule, the concentration that inhibits the measured activity by half) came to 2300 nM in experiment [5], 2300 nM in [6], 1500 nM in experiment [8] and 1900 nM in [10]. For the same compound, the Ki (as a rule, the dissociation constant of the complex between target and ligand, obtained from inhibition or displacement) in [5] was determined as 1150 nM; in experiment [6] it was 1150 nM; in experiment [8], 750 nM; in experiment [10], 950 nM.
